Results as given in ChEMBL document CHEMBL1156149, “Cyclic sulfones as novel P3-caps for hepatitis C virus NS3/4A (HCV NS3/4A) protease inhibitors: synthesis and evaluation of inhibitors with improved potency and pharmacokinetic profiles” (J Med Chem, 2010).

Assays:
[1] = Inhibition of HCV NS3/4A protease; design: species or system Hepacivirus hominis
[2] = test system: Hepatitis C virus; assay: Antiviral activity against Hepatitis C virus infected in human hepatoma cells assessed as inhibition of viral replication; assay type: functional, organism-based, Hepacivirus hominis
[3] = AUC (0 to 24 hrs) in monkey at 3 mg/kg, po; assay type: ADME, organism-based, Macaca mulatta; design: time < 24 hr, dose 3 mg/kg, route oral; details: rhesus monkey, plasma
[4] = Ratio of plasma concentration in monkey at 3 mg/kg, po after 8 hrs to EC90 for Hepatitis C virus; assay type: ADME, organism-based; design: dose 3 mg/kg, route oral; details: in vivo
[5] = Plasma concentration in monkey at 3 mg/kg, po after 8 hrs; assay type: ADME, organism-based, Macaca mulatta; design: dose 3 mg/kg, route oral; details: rhesus monkey
[6] = AUC (0 to 6 hrs) in rat at 10 mg/kg, po; assay type: ADME, organism-based; design: time < 6 hr, dose 10 mg/kg, route oral; details: plasma
Procedure, shortened: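 Rats dosed orally at 10 mg/kg in 0.4% methylcellulose in water, in a rapid rat protocol. Blood was withdrawn periodically and pooled, and plasma AUC was calculated over the stated interval.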

[7] = AUC in rat at 10 mg/kg; assay type: ADME, organism-based; design: dose 10 mg/kg; details: plasma
Procedure, shortened: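 Rats were given compound orally at 10 mg/kg in 0.4% methylcellulose in water. Blood was sampled periodically and pooled (rapid rat protocol). Plasma exposure was reported as AUC(0-6h) in μM h.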

[8] = AUC in monkey at 3 mg/kg; assay type: ADME, organism-based, Macaca mulatta; design: dose 3 mg/kg; details: rhesus monkey, plasma
Procedure, shortened: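 Oral dosing of monkeys at 3 mpk, with compound suspended in 0.4% methylcellulose. Exposure was reported as plasma AUC(0-24h) in μM h. Plasma concentration at 8 h was also taken and expressed as a ratio to cellular EC90.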

[9] = Bioavailability in monkey at 3 mg/kg; assay type: ADME, organism-based, Macaca mulatta; details: rhesus monkey, in vivo

Row | SMILES | Ki [1] [nM] | EC90 [2] [nM] | further results
1 | C=CCNC(=O)C(=O)[C@H](CCCC)NC(=O)[C@@H]1C2C(CN1C(=O)[C@@H](NC(=O)NC1([C@H]3CCCS3(=O)=O)CCCCC1)C(C)(C)C)C2(C)C (single isomer, unassigned) | 3 | 30 | AUC(0-t) at 24 h [3]: 2.2 µM·h
2 | CCC[C@H](NC(=O)[C@@H]1C2C(CN1C(=O)[C@@H](NC(=O)NC1([C@H]3CCCS3(=O)=O)CCCCC1)C1(C)CCCCC1)C2(C)C)C(=O)C(=O)NC1CC1 (single isomer, unassigned) | 2 | 20 | Ratio [4]: 47; AUC(0-t) at 24 h [3]: 20.8 µM·h; concentration at 8 h [5]: 934 nM
3 | C=CCNC(=O)C(=O)[C@H](CCCC)NC(=O)[C@@H]1[C@H]2[C@@H](CN1C(=O)[C@@H](NC(=O)NC1([C@H]3CCCCS3(=O)=O)CCCCC1)C(C)(C)C)C2(C)C | 12 | 60 | 
4 | CCCC[C@H](NC(=O)[C@@H]1C2C(CN1C(=O)[C@@H](NC(=O)NC1([C@H]3CCCS3(=O)=O)CCCCC1)C1(C)CCCCC1)C2(C)C)C(=O)C(=O)NC1CC1 (single isomer, unassigned) | 3 | 20 | Ratio [4]: 37; AUC(0-t) at 24 h [3]: 9 µM·h; concentration at 8 h [5]: 742 nM
5 | CCCC[C@H](NC(=O)[C@@H]1C2C(CN1C(=O)[C@@H](NC(=O)NC1([C@H]3CCS3(=O)=O)CCCCC1)C(C)(C)C)C2(C)C)C(=O)C(=O)NC1CC1 (single isomer, unassigned) | 10 | 60 | 
6 | CCCC[C@H](NC(=O)[C@@H]1C2C(CN1C(=O)[C@@H](NC(=O)NC1([C@@H]3CCCS3(=O)=O)CCCCC1)C(C)(C)C)C2(C)C)C(=O)C(=O)NC1CC1 (single isomer, unassigned) | 4 | 30 | 
7 | CC1([C@H](NC(=O)NC2([C@H]3CCCS3(=O)=O)CCCCC2)C(=O)N2C[C@@H]3[C@H]([C@H]2C(=O)N[C@@H](CCC2CC2)C(=O)C(=O)NC2CC2)C3(C)C)CCCCC1 | 3 | 40 | Ratio [4]: 8; AUC(0-t) at 24 h [3]: 3.5 µM·h; concentration at 8 h [5]: 303 nM
8 | CCC[C@H](NC(=O)[C@@H]1[C@H]2[C@@H](CN1C(=O)[C@@H](NC(=O)NC1([C@H]3CCCCS3(=O)=O)CCCCC1)C(C)(C)C)C2(C)C)C(=O)C(=O)NC1CC1 | 12 | 40 | 
9 | CC1(C)C2CN(C(=O)[C@@H](NC(=O)NC3([C@H]4CCCCS4(=O)=O)CCCCC3)C(C)(C)C)[C@H](C(=O)N[C@@H](CCC3CC3)C(=O)C(=O)NC3CC3)C21 (single isomer, unassigned) | 6 | 40 | 
10 | C=CCNC(=O)C(=O)[C@H](CCC1CC1)NC(=O)[C@@H]1C2C(CN1C(=O)[C@@H](NC(=O)NC1([C@H]3CCCS3(=O)=O)CCCCC1)C(C)(C)C)C2(C)C (single isomer, unassigned) | 4 | 35 | 
11 | CC(C)(C)[C@H](NC(=O)NC1([C@H]2CCCS2(=O)=O)CCCCC1)C(=O)N1C[C@@H]2[C@H]([C@H]1C(=O)N[C@@H](CCC1CC1)C(=O)C(=O)NC1CC1)C2(C)C | 4 | 40 | 
12 | CCC[C@H](NC(=O)[C@@H]1C2C(CN1C(=O)[C@@H](NC(=O)NC1([C@H]3CCCS3(=O)=O)CCCCC1)C(C)(C)C)C2(C)C)C(=O)C(=O)NC1CC1 (single isomer, unassigned) | 4 | 20 | 
13 | CCC[C@H](NC(=O)[C@@H]1[C@H]2[C@@H](CN1C(=O)[C@@H](NC(=O)NC1([C@H]3CCCCS3(=O)=O)CCCCC1)C1(C)CCCCC1)C2(C)C)C(=O)C(=O)NC1CC1 | 7 | 50 | 
14 | C=CCNC(=O)C(=O)C(CCC)NC(=O)[C@@H]1[C@H]2[C@@H](CN1C(=O)[C@@H](NC(=O)NC1([C@H]3CCCS3(=O)=O)CCCCC1)C(C)(C)C)C2(C)C (mixture of isomers) | 6 | 35 | 
15 | C=CCNC(=O)C(=O)[C@H](CCC1CC1)NC(=O)[C@@H]1[C@H]2[C@@H](CN1C(=O)[C@@H](NC(=O)NC1([C@H]3CCCCS3(=O)=O)CCCCC1)C(C)(C)C)C2(C)C | 4 | 40 | 
16 | CC1(NC(=O)N[C@H](C(=O)N2C[C@@H]3[C@H]([C@H]2C(=O)NC(CC2CCC2)C(=O)C(N)=O)C3(C)C)C(C)(C)C)CCCCC1 (some centres undefined) | 9 |  | EC90 ([2]; read-out: EC90): 200 nM
17 | CCCC[C@H](NC(=O)[C@@H]1[C@H]2[C@@H](CN1C(=O)[C@@H](NC(=O)NC1([C@H]3CCCCS3(=O)=O)CCCCC1)C1(C)CCCCC1)C2(C)C)C(=O)C(=O)NC1CC1 | 8 | 100 | 
18 | CCCC[C@H](NC(=O)[C@@H]1C2C(CN1C(=O)[C@@H](NC(=O)NC1([C@H]3CCCS3(=O)=O)CCCCC1)C(C)(C)C)C2(C)C)C(=O)C(=O)NC1CC1 (single isomer, unassigned) | 4 | 20 | Ratio [4]: 0.5; AUC(0-t) at 24 h [3]: 0.4 µM·h; AUC(0-t) at 6 h [6]: 0.9 µM·h; concentration at 8 h [5]: 10 nM
19 | CCCC[C@H](NC(=O)[C@@H]1C2C(CN1C(=O)[C@@H](NC(=O)NC1([C@@H]3CCS3(=O)=O)CCCCC1)C(C)(C)C)C2(C)C)C(=O)C(=O)NC1CC1 (single isomer, unassigned) | 5 | 120 | 
20 | CCCC[C@H](NC(=O)[C@@H]1[C@H]2[C@@H](CN1C(=O)[C@@H](NC(=O)NC1([C@H]3CCCCS3(=O)=O)CCCCC1)C(C)(C)C)C2(C)C)C(=O)C(=O)NC1CC1 | 10 | 50 | 
21 | CC(C)(C)NC(=O)N[C@H](C(=O)N1C[C@H]2[C@@H]([C@H]1C(=O)NC(CC1CCC1)C(=O)C(N)=O)C2(C)C)C(C)(C)C (some centres undefined) [BOCEPREVIR] | 14 |  | EC90 ([2]; read-out: EC90): 350 nM; AUC [7]: 1.52 µM·h; AUC [8]: 0.12 µM·h; bioavailability [9]: 4%; AUC(0-t) at 24 h [3]: 0.12 µM·h
22 | CCCC[C@H](NC(=O)[C@@H]1C2C(CN1C(=O)[C@@H](NC(=O)NC1([C@@H]3CCCCS3(=O)=O)CCCCC1)C(C)(C)C)C2(C)C)C(=O)C(=O)NC1CC1 (single isomer, unassigned) | 11 | 60 | 
23 | C=CCNC(=O)C(=O)[C@H](CCC)NC(=O)[C@@H]1C2C(CN1C(=O)[C@@H](NC(=O)NC1([C@H]3CCCCS3(=O)=O)CCCCC1)C(C)(C)C)C2(C)C (single isomer, unassigned) | 3 | 30 | 
